Source: ChEMBL document CHEMBL1151692, “Substituted hippurates and hippurate analogs as substrates and inhibitors of peptidylglycine alpha-hydroxylating monooxygenase (PHM)” (Bioorg Med Chem, 2008)
Where a SMILES comes first, the peptide text is derived from it. [ ]: non-standard residue; d: D form. The star is where a group is joined. Dansyl = CN(C)c1cccc2c(S(=O)(=O)*)cccc12; pGlu = O=C1CC[C@@H](C(=O)O)N1; Boc = CC(C)(C)OC(=O)*; Bz = O=C(c1ccccc1)*; ClAc = O=C(CCl)*; NHOH = ON*

Tests used:
[1] = molecular target: peptidylglycine alpha-amidating monooxygenase (Rattus norvegicus) (UniProt P14925); test: Inhibition of rat peptidylamidoglycolate lyase assessed as ascorbate-independent dealkylation of alpha-hydroxy-hipurate; set-up: concentration or dose not given beside the values; settings: for inhibition: concentration not given here
[2] = molecular target: T1, Peptidylglycine alpha-amidating monooxygenase (Rattus norvegicus) (UniProt P14925); test: Activity of rat recombinant peptidylglycine alpha-amidating monooxygenase assessed as stimulation of oxygen consumption
T1 sequence (whole entry): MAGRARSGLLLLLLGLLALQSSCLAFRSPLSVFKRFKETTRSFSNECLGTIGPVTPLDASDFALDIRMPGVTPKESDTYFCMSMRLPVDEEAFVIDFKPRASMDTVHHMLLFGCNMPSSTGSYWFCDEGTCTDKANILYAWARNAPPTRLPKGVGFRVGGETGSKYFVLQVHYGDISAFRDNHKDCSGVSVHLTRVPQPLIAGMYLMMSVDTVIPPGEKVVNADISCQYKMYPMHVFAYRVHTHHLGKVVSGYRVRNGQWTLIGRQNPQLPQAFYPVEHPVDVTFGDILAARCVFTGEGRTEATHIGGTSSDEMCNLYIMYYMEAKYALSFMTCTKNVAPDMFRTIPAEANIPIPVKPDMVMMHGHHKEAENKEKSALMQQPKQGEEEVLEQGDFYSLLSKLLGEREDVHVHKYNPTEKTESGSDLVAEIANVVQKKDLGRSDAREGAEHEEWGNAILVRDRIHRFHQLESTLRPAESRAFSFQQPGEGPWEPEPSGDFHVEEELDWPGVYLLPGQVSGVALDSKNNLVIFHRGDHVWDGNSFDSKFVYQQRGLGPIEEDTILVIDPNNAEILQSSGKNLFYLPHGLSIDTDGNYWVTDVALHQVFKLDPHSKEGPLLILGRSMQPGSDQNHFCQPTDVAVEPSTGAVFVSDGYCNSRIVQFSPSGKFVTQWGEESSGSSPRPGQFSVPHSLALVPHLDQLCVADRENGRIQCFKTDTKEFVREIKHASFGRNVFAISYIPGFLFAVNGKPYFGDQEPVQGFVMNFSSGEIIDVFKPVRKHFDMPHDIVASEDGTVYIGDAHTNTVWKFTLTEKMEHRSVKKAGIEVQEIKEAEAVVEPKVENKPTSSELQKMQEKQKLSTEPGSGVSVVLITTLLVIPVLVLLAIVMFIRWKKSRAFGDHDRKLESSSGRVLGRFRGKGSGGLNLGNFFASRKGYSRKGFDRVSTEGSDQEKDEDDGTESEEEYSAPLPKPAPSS

[3] = molecular target: T1, Peptidylglycine alpha-amidating monooxygenase (Rattus norvegicus); test: Ratio of Vm(app) to Km(app) for rat recombinant peptidylglycine alpha-amidating monooxygenase
How it was run: (§1)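 Recombinant rat type A medullary thyroid carcinoma PAM (bifunctional), 15–50 μg, in 100 mM MES/NaOH pH 6.0, 30 mM NaCl, 1% ethanol, 0.001% Triton X-100, 10 μg/mL catalase, 1.0 μM Cu(NO3)2, 5.0 mM ascorbate, ~200 μM O2, 37 °C. Substrate generally 0.3–5.0 KM,app. Initial O2 consumption rates read by oxygen monitor and fit to Michaelis–Menten.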

[4] = molecular target: T1, Peptidylglycine alpha-amidating monooxygenase (Rattus norvegicus); test: Ratio of Vm(app) to Km(app) for rat recombinant peptidylglycine alpha-amidating monooxygenase relative to hippuric acid
How it was run: as §1

[5] = molecular target: T1, Peptidylglycine alpha-amidating monooxygenase (Rattus norvegicus); test: Inhibition of rat recombinant peptidylglycine alpha-amidating monooxygenase assessed as inhibition of N-dansyl-Tyr-Val-Gly amidation
[6] = molecular target: T1, Peptidylglycine alpha-amidating monooxygenase (Rattus norvegicus); test: Inhibition of rat recombinant peptidylglycine alpha-amidating monooxygenase in presence of DMSO

| SMILES | Vmax(app) [2] [s⁻¹] | Ratio [3] | Activity [4] | further results |
| --- | --- | --- | --- | --- |
| CC(C#N)(CCC(=O)O)SC(=S)c1ccccc1 (stereo not given) | – | – | – | inhibition [1]: < 5% |
| O=C(O)CNC(=O)c1ccc([N+](=O)[O-])cc1 | 4.2 | 8.9 ×10³ /M/s | 1.4 | – |
| O=C(O)CNC(=O)/C=C/c1ccco1 | 3.4 | 2.8 ×10³ /M/s | 0.45 | – |
| CC(Cc1ccccc1)C(=O)NCC(=O)O (stereo not given) | 18 | 4.3 ×10³ /M/s | 0.69 | – |
| Cc1ccc(C(=O)NCC(=O)O)cc1 | 5.7 | 3.2 ×10³ /M/s | 0.5 | – |
| O=C(O)CONC(=O)c1ccccc1 | – | – | – | inhibition [1]: < 5% |
| O=C(O)CNC(=O)CNC(=O)CCl (ClAc-Gly-Gly-OH) | 8.9 | 2.1 ×10⁴ /M/s | 3.3 | – |
| O=C(O)CNC(=O)c1cccs1 | 9.3 | 6 ×10³ /M/s | 1 | – |
| O=C(O)CSc1ccccc1 | – | – | – | inhibition [1]: < 5% |
| O=C(O)CNC(=O)c1ccccc1O | 4.9 | 7.1 ×10³ /M/s | 1.1 | – |
| O=C(NCC[C@H](O)C(=O)O)OCc1ccccc1 | – | – | – | inhibition [1]: < 5% |
| CC(=O)NCC(=O)O | – | – | 0.1 | – |
| NCC(=O)NNC(=O)OCc1ccccc1 | – | – | – | inhibition [1]: < 5% |
| O=C(O)CCSC(=S)Nc1ccccc1 | – | – | – | inhibition [1]: < 5% |
| CC(=O)N[C@H](C)C(=O)O | 1.3 | 0.95 M⁻¹ s⁻¹ | – | – |
| O=C(O)CNC(=O)CCCCc1ccccc1 | 12 | 7.6 ×10⁴ /M/s | 12 | – |
| O=C(NC(CSC(=O)c1ccccc1)C(=O)O)c1ccccc1 (single isomer, unassigned) | – | – | – | inhibition [1]: < 5% |
| O=C(O)CNC(=O)c1ccc(Cl)cc1 | 4.1 | 6.6 ×10³ /M/s | 1.1 | – |
| CC(C)CCC(=O)NCC(=O)O | 6.6 | 2.3 ×10⁴ /M/s | 3.7 | – |
| CC(NC(=S)c1ccccc1)C(=O)O (stereo not given) | – | – | – | inhibition [1]: < 5% |
| O=C(O)CNC(=S)Cc1ccccc1 | 2.4 | 1 ×10⁵ /M/s | 16 | – |
| O=C(O)CNC(=O)c1ccco1 | 7.5 | 2.8 ×10³ /M/s | 0.5 | – |
| CC(C)[C@H](NC(=O)[C@H](Cc1ccc(O)cc1)NS(=O)(=O)c1cccc2c(N(C)C)cccc12)C(=O)N[C@H](C)C(=O)O (Dansyl-Tyr-Val-[dA]-OH) | 0.91 | 3 ×10⁴ /M/s | – | – |
| CCCc1ccc(C(=O)NCC(=O)O)cc1 | 5.1 | 4.2 ×10³ /M/s | 0.7 | – |

| SMILES | Vmax(app) [2] [s⁻¹] | Ratio [3] | Activity [4] | further results |
| --- | --- | --- | --- | --- |
| Nc1ccccc1C(=O)NCC(=O)O | 4.2 | 2.9 ×10³ /M/s | 0.5 | – |
| CC(C)SCC(=O)NCC(=O)O | 1.8 | 8.2 ×10³ /M/s | 1.3 | – |
| O=C(O)CNC(=O)CCCCCc1ccccc1 | 11 | 2 ×10⁵ /M/s | 32 | – |
| Cc1ccc(C(=S)SCC(=O)O)cc1 | – | – | – | inhibition [1]: < 5% |
| CC(C)C[C@H](NC(=O)[C@@H]1CCCN1)C(=O)NCC(=O)NO (H-Pro-Leu-Gly-{NHOH}) | – | – | – | inhibition [1]: < 5% |
| O=C(O)CNC(=O)[C@@H]1CCC(=O)N1 ([pGlu]-Gly-OH) | 9.3 | 3 ×10⁴ /M/s | 4.8 | – |
| CC(C)(C)OC(=O)NCC(=O)NCC(=O)O (Boc-Gly-Gly-OH) | 7.5 | 2.5 ×10⁴ /M/s | 4 | – |
| O=C(O)CNC(=O)CCCc1ccccc1 | 11 | 7 ×10⁴ /M/s | 11 | – |
| Cc1ccccc1C(=O)NCC(=O)O | 7.9 | 1.8 ×10³ /M/s | 0.3 | – |
| O=C(O)CNC(=O)CSc1ccccc1 | 4.6 | 2.5 ×10⁴ /M/s | 4 | – |
| O=C(O)CNC(=O)CNC(=O)CNC(=O)c1ccccc1 (Bz-Gly-Gly-Gly-OH) | 8.8 | 2.9 ×10⁴ /M/s | 4.7 | – |
| CCc1ccc(C(=O)NCC(=O)O)cc1 | 3.6 | 3.1 ×10³ /M/s | 0.5 | – |
| O=C(O)CNC(=O)c1cccnc1 | – | – | 0.7 | – |
| COC(=O)CNC(=O)[C@@H](NC(=O)[C@H](Cc1ccc(O)cc1)NS(=O)(=O)c1cccc2c(N(C)C)cccc12)C(C)C (Dansyl-Tyr-Val-Gly-OMe) | – | – | – | Kis [5]: 54 µM |
| O=C(N[C@H](CO)C(=O)O)c1ccccc1 | – | – | – | inhibition [1]: < 5% |
| O=C(O)CNC(=O)OCc1ccccc1 | 8.6 | 1.5 ×10⁴ /M/s | 2.4 | – |
| O=C(O)CNC(=O)c1ccccc1I | 3.1 | 9.1 ×10² /M/s | 0.1 | – |
| O=C(O)CNC(=O)c1c(F)cccc1F | 4.3 | 2.3 ×10² /M/s | 0.04 | – |
| O=C(O)CNC(=O)C1CC1c1ccccc1 (stereo not given) | 10 | 1.1 ×10⁴ /M/s | 1.8 | – |
| O=C(O)CNC(=O)CNC(=O)c1ccccc1 (Bz-Gly-Gly-OH) | 12 | 1.6 ×10⁵ /M/s | 26 | – |
| O=C(O)CNC(=S)CCc1ccccc1 | 1.6 | 4.2 ×10⁴ /M/s | 6.8 | – |
| CCCCCCCCCCCC(=S)SCC(=O)O | – | – | – | inhibition [1]: < 5% |
| COc1ccc(C(=O)NCC(=O)O)cc1 | 5.3 | 6.4 ×10³ /M/s | 1 | – |
| O=C(O)CNC(=O)CNC(=O)c1ccc([N+](=O)[O-])cc1 | 8.7 | 7.6 ×10⁴ /M/s | 12 | – |

| SMILES | Vmax(app) [2] [s⁻¹] | Ratio [3] | Activity [4] | further results |
| --- | --- | --- | --- | --- |
| O=C(O)CNC(=O)CCc1ccccc1 | 9.9 | 1.1 ×10⁴ /M/s | 1.8 | – |
| O=C(NO)c1ccccc1O | – | – | – | inhibition [1]: < 5% |
| O=C(O)CNC(=O)c1cccc(Cl)c1 | 7.8 | 3.6 ×10³ /M/s | 0.6 | – |
| O=C(O)CNC(=O)CCCCCCCc1ccccc1 | 8 | 7.6 ×10⁴ /M/s | 12 | – |
| C[C@@H](NC(=O)c1ccccc1)C(=O)O | 0.27 | 3.2 M⁻¹ s⁻¹ | – | – |
| O=C(O)CNC(=S)Nc1ccccc1 | – | – | – | inhibition [1]: < 5% |
| O=C(O)CNC(=O)c1ccc(Br)cc1 | 2.5 | 4.9 ×10³ /M/s | 0.8 | – |
| CC(C)(C)OC(=O)NCC(=O)O | 6.3 | 1.7 ×10³ /M/s | 0.3 | – |
| O=C(O)CNC(=O)SCc1ccccc1 | 0.69 | 1.2 ×10⁴ /M/s | 1.9 | – |
| O=C(O)CSC(=S)c1ccccc1 | – | – | – | Kis [5]: 39 µM; Kis [6]: 49 µM; inhibition [1]: < 5% |
| O=C(O)CNC(=O)/C=C/c1ccccc1 | 8.4 | 3.6 ×10⁴ /M/s | 5.8 | – |
| O=C(O)CNC(=O)c1ccc(C(F)(F)F)cc1 | 2.8 | 3.6 ×10³ /M/s | 0.6 | – |
| O=C(O)CNC(=O)c1ccc(O)cc1 | 5.8 | 3.5 ×10³ /M/s | 0.6 | – |
| O=C(O)CNCc1ccccc1 | – | – | – | inhibition [1]: < 5% |
| Cc1cccc(C(=O)NCC(=O)O)c1 | 6.4 | 4.7 ×10³ /M/s | 0.8 | – |
| CC(=O)NCC(=O)NCC(=O)O | 8.9 | 5.9 ×10³ /M/s | 1 | – |
| Nc1ccc(C(=O)NCC(=O)O)cc1 | 5.6 | 2.2 ×10³ /M/s | 0.4 | – |
| O=C(O)CSC(=S)Nc1ccccc1 | – | – | – | IC50 [1]: 3.5 mM |
| O=C(O)CNC(=O)Nc1ccccc1 | 9.7 | 2.7 ×10⁴ /M/s | 4.4 | – |
| O=C(O)COC(=O)Nc1ccccc1 | – | – | – | inhibition [1]: < 5% |
| O=C(O)CSC(=S)CCc1ccccc1 | – | – | – | Kis [5]: 9.4 µM; Kis [6]: 30 µM; inhibition [1]: < 5% |
| CC(SC(=S)c1ccccc1)C(=O)O (racemic) | – | – | – | inhibition [1]: < 5% |
